Source: ChEMBL document CHEMBL4024800, “α-Amino-β-carboxymuconate-ε-semialdehyde Decarboxylase (ACMSD) Inhibitors as Novel Modulators of De Novo Nicotinamide Adenine Dinucleotide (NAD+) Biosynthesis” (J Med Chem, 2018)
≈ marks a conversion by molar mass, not a printed value. Calls of active or inactive are those of the source. No cut-off for these calls is given here.

Experiments:
[1] = Cytotoxicity against mouse AML-12 cells assessed as reduction in cell viability after 4 hrs by celltiter-glo assay; assay type: cell-based; details: aml-12, 4 h
In short: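 HepG2 or AML12 cells, 5 × 10^3 per well, exposed to compound for 4 h at 37 °C. Viability read as ATP by CellTiter-Glo luminescence; tamoxifen control.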

[2] = biological target: T1, 2-amino-3-carboxymuconate-6-semialdehyde decarboxylase (Homo sapiens, UniProt Q8TDX5); experiment: Inhibition of human ACMSD expressed in Pichia pastoris using ACMS as substrate by coupled spectrophotometric assay
In short: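 Recombinant enzyme purified from Pichia pastoris; ACMS substrate generated in a pre-assay mix from 10 μM 3-hydroxyanthranilic acid by Ralstonia metallidurans 3-hydroxyanthranilate 3,4-dioxygenase, formation monitored at 360 nm. Enzyme and compound then added together; activity from initial rate of absorbance decrease minus a no-enzyme control. Serial dilutions, 1.0% DMSO throughout. IC50 from concentration–response curves, mean ± SD of three independent experiments.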
Target sequence in this assay (Q8TDX5 whole entry): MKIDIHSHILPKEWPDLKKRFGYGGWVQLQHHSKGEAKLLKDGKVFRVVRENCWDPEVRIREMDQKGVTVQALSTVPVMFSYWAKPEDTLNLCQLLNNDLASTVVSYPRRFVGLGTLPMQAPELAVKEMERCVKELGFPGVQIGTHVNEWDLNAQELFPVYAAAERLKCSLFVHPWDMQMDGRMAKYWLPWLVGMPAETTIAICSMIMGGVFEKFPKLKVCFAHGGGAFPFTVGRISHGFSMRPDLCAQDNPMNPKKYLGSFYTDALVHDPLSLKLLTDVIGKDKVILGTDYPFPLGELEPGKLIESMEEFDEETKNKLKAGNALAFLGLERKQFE

[3] = biological target: T2, Cytochrome P450 3A1 (Rattus norvegicus, UniProt P04800); experiment: Inhibition of recombinant rat CYP3A1 expressed in baculosomes expression system using fluorogenic-BOMCC as substrate by fluorescent homogeneous assay; assay type: ADME
T2 sequence (P04800 whole entry): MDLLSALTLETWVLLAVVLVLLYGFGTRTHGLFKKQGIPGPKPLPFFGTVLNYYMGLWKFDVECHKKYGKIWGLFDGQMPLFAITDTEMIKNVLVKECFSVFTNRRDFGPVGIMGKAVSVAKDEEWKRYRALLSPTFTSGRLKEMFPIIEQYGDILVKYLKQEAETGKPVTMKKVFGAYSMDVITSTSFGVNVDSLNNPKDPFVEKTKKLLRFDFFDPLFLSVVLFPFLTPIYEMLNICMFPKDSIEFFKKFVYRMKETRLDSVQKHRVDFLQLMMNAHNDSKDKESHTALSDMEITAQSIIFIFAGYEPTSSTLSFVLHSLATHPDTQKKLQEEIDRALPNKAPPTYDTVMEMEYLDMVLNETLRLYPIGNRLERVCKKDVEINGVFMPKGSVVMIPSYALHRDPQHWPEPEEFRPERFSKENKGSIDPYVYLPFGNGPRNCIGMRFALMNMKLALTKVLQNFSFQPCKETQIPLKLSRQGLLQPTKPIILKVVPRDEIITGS
In short: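 Recombinant CYP baculosomes with fluorogenic substrates, at concentrations below their Km; homogeneous fluorescence read-out, run in triplicate. IC50 classes: <1 μM potent, 1–10 μM moderate, >10 μM weak or none.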

[4] = AUClast in CD1 mouse at 0.5 mg/kg, iv measured up to 24 hrs post dose; assay type: ADME, organism-based; parameters: dose 0.5 mg/kg, time < 24 hr, route intravenous; details: in vivo
In short: (§1)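 Mice given 0.5 mg/kg IV in saline containing 5% (v/v) DMSO and 20% (v/v) PEG400; blood pharmacokinetic parameters reported as means.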

[5] = organism: Homo sapiens; experiment: Activity at PPAR (unknown origin)
In short: (§2)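 Eight-point serial dilutions tested in an in-house AlphaScreen-based nuclear receptor panel; activity derived from nonlinear regression curves.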

[6] = Clearance in CD1 mouse at 0.5 mg/kg, iv measured up to 24 hrs post dose; assay type: ADME, organism-based; details: in vivo; in short: as §1
[7] = biological target: T1, 2-amino-3-carboxymuconate-6-semialdehyde decarboxylase; experiment: Inhibition of ACMSD in human primary hepatocytes assessed as increase in intracellular NAD+ levels at 5 uM after 48 hrs by NAD/NADH-Glo assay; assay type: cell-based
Target sequence in this assay (Q8TDX5 whole entry, looked up): as the sequence (Q8TDX5 whole entry) above

[8] = Solubility of compound in PBS buffer at pH 7.4 after 24 hrs by UV/vis-spectroscopic analysis; assay type: physicochemical
In short: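 Compound in PBS pH 7.4 with 1% DMSO mixed, incubated 24 h and vacuum-filtered; filtrate read by UV/vis and relative solubility calculated from summed readings against a standard. Reported in mg/mL.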

[9] = Drug uptake in mouse central nervous system at 5 mg/kg, po in presence of P-gp inhibitor Elacridar; assay type: ADME, organism-based; details: in vivo
[10] = biological target: T3, Nuclear receptor subfamily 1 group I member 2 (Homo sapiens, UniProt O75469); experiment: Activity at PXR (unknown origin); in short: as §2
T3 sequence (O75469 whole entry): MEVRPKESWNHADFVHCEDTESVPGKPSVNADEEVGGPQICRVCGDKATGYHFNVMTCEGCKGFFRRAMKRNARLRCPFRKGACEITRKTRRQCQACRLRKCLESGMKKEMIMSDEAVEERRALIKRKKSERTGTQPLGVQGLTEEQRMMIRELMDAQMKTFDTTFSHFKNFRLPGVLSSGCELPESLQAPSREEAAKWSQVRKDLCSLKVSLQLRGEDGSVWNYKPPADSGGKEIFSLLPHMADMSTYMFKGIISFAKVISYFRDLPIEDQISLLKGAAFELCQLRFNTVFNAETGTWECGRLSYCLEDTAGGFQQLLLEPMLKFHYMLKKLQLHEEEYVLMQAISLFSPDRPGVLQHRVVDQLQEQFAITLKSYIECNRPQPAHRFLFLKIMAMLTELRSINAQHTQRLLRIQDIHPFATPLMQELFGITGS

[11] = organism: Homo sapiens; experiment: Activity at TR (unknown origin); in short: as §2
[12] = Cmax in CD1 mouse at 5 mg/kg, po measured up to 8 hrs after dose; assay type: ADME, organism-based; parameters: dose 5 mg/kg, route oral; details: in vivo
In short: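 Mice dosed orally at 5 mg/kg in 0.5% (w/v) HPMC in water with 5% (v/v) DMSO; blood, liver and kidney concentrations followed to 8 h. AUC0–8h given in h·ng/mL; parameters reported as means.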

[13] = Ratio of AUClast in mouse kidney to blood at 5 mg/kg, po measured up to 8 hrs post dose
[14] = biological target: T4, Bile acid receptor (Homo sapiens) (UniProt Q96RI1); experiment: Activity at FXR (unknown origin); in short: as §2
T4 sequence (whole entry): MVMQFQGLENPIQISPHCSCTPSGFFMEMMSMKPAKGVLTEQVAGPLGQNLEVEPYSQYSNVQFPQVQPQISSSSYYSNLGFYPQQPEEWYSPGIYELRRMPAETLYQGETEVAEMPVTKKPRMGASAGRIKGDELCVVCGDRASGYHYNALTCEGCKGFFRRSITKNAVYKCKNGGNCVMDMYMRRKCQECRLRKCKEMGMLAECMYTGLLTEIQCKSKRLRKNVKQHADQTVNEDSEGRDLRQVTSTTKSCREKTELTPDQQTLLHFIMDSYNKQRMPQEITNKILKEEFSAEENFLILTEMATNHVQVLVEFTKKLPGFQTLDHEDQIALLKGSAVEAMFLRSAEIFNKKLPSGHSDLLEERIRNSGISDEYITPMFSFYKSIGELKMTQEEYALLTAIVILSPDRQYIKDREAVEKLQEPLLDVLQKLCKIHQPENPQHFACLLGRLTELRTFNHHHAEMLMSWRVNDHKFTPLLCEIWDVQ

[15] = Drug uptake in mouse central nervous system at 5 mg/kg, po; assay type: ADME, organism-based; details: in vivo

Which Activity [1] does the source give for `N#Cc1c(-c2cccs2)nc(SCc2cccc(CC(=O)O)c2)[nH]c1=O` here?
The Activity was “Non-Toxic”.

What about the IC50 [2] of the same compound?
Its IC50 is 13 nM.

What about the IC50 [3] of the same compound?
Its IC50 is over 10000 nM.

What about the AUC(0-t) at 24 h [4] of the same compound?
The AUC(0-t) at 24 h was 10700 ng·h/mL.

And the Activity [5]?
Its Activity is “inactive”.

And the clearance [6]?
The clearance was 0.78 mL/min/kg.

What about the inhibition [7] of the same compound?
The inhibition was “Active”.

And the solubility at 24 h [8]?
The solubility at 24 h was 800 µg/mL (≈ 2090 µM).

And the Drug uptake [9]?
Its Drug uptake is “Not Active”.

What about the Activity [10] of the same compound?
The Activity was “Not Active”.

What about the Activity [11] of the same compound?
The Activity was “inactive”.

What about the Cmax [12] of the same compound?
The Cmax was 2570 ng/mL.

What about the Kp at 8 h [13] of the same compound?
The Kp at 8 h was 2.9.

And the Activity [14]?
The Activity was “inactive”.

And the Drug uptake [15]?
Its Drug uptake is “Not Active”.
